Reference: ChEMBL document CHEMBL1127085, “Derivatives of 2-(dipropylamino)tetralin: effect of the C8-substituent on the interaction with 5-HT1A receptors” (J Med Chem, 1993)

Key:
[1] = target: T1, 5-hydroxytryptamine receptor 1A (Rattus norvegicus) (UniProt P19327); experiment: Induction of clear-cut 5-HT motor syndrome in reserpine (5 mg/Kg, sc) pretreated rats at the dose of 32 uM/Kg; type: functional, organism-based
T1 sequence (whole entry): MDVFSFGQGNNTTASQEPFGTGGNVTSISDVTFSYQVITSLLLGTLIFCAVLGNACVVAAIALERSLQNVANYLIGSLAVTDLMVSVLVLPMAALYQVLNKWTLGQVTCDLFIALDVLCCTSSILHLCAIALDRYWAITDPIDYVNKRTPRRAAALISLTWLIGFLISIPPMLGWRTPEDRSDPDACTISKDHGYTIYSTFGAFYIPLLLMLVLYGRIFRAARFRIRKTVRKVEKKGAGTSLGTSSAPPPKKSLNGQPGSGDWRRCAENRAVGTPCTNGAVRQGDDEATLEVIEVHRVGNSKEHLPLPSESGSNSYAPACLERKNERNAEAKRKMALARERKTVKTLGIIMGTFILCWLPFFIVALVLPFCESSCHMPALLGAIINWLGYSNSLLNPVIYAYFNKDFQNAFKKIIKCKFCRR

[2] = target: T2, 5-hydroxytryptamine receptor 1A (Rattus norvegicus, UniProt P19327); experiment: Binding affinity of 5-hydroxytryptamine 1A receptor using [3H]-8-OH-DPAT as radioligand.
T2 sequence (P19327 whole entry): T1 sequence (whole entry)
In short: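 Membranes from cortex and hippocampus of male Sprague-Dawley rats, pooled from at least six rats, preincubated with 10 µM pargyline. Assay used 2 nM [3H]-8-OH-DPAT, test compound at 1-300 nM and 5 mg/mL tissue in 50 mM Tris-HCl with 4.0 mM CaCl2 and 5.7 mM ascorbate, pH 7.5. Incubated 10 min at 37 °C, filtered on GF/B, scintillation counted.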

Rattus norvegicus [3] = experiment: Induction of clear-cut 5-HT motor syndrome in reserpine (5 mg/Kg, sc) pretreated rats at the dose of 10 uM/Kg; type: functional
[4] = target: T1, 5-hydroxytryptamine receptor 1A (Rattus norvegicus); experiment: 5-HT (serotonin) turnover in rat hippocampus; type: functional, tissue-based
In short: (§1)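 Rats given compound sc in 0.9% NaCl (screening dose typically 32 µmol/kg); decapitated about 30 min after dosing. Hippocampus and corpus striatum dissected and frozen. Perchloric acid homogenates analysed by HPLC with electrochemical detection. Turnover taken as 5-HIAA/5-HT or DOPAC/DA, expressed as percent of saline control. Means ± SEM; n = 5-7 controls, 4-6 treated. ANOVA with Tukey test.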

[5] = target: T3, Dopamine receptor (Rattus norvegicus) (UniProt P25115+P19020+P30729+P18901+P61169); experiment: Dopamine (DA) turnover in rat corpus striatum; type: functional, tissue-based; in short: as §1
[6] = target: T1, 5-hydroxytryptamine receptor 1A (Rattus norvegicus); experiment: Number of rats displaying the 5-HT syndrome or leaving the cage out of the number of rats tested; type: functional
Rattus norvegicus [7] = experiment: Induction of clear-cut 5-HT motor syndrome in normal rats at the dose of 10 uM/Kg; type: functional
Rattus norvegicus [8] = experiment: Change in body temperature of rats upon administration after 30 minutes; type: functional
In short: (§2)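 Colonic temperature taken with an electrical thermometer probe 3.5 cm deep, before and 30 min after sc injection in saline. Change reported in °C as mean ± SEM; animal numbers as in the cage-leaving test. ANOVA with Tukey test.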

Rattus norvegicus [9] = experiment: Antagonistic effect on body temperature of rat induced by (R)-1 at the dose of 32 umol/kg with saline; type: functional
In short: (§3)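 Compound (32 µmol/kg sc) or saline injected 10 min before (R)-8-OH-DPAT (1.0 µmol/kg sc). Colonic temperature taken before injection and 30 min later; result is the change from the preinjection value. One-way ANOVA with Tukey HSD test.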

Rattus norvegicus [10] = experiment: Antagonistic effect on 5-HT syndrome or behavior of rat induced by (R)-8-hydroxy-DPAT at the dose of 32 and 1.0 umol/kg; type: functional
In short: (§4)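 Compound (32 µmol/kg sc) or saline injected 10 min before (R)-8-OH-DPAT (1.0 µmol/kg sc). Flat body posture, forepaw treading and hindlimb abduction scored during 30 min of observation. Results as number of rats showing the behaviour out of number tested; Fisher's exact probability test.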

Rattus norvegicus [11] = experiment: Antagonistic effect on 5-HT syndrome or behavior of rat at the dose of 32 umol/kg with saline; type: functional; in short: as §4
Rattus norvegicus [12] = experiment: Antagonistic effect on body temperature of rat induced by (R)-1 at the dose of 32 and 1.0 umol/kg of compound (R)-1; type: functional; in short: as §3
[13] = target: T1, 5-hydroxytryptamine receptor 1A (Rattus norvegicus); experiment: Antagonistic effect on 5-HT syndrome or behavior of rat induced by (R)-1 at the dose of 32 and 1.0 umol/kg of compound (R)-1; type: functional; in short: as §4
Rattus norvegicus [14] = experiment: Induction of clear-cut 5-HT motor syndrome in normal rats at the dose of 32 umol/kg; type: functional
[15] = target: T1, 5-hydroxytryptamine receptor 1A (Rattus norvegicus); experiment: Induction of clear-cut 5-HT motor syndrome in reserpine (5 mg/kg, sc) pretreated rats at the dose of 32 micro mol/kg; type: functional, organism-based
[16] = target: T1, 5-hydroxytryptamine receptor 1A (Rattus norvegicus); experiment: Induction of clear-cut 5-HT motor syndrome in normal rats at the dose of 32 micro mol/kg; type: functional
[17] = target: T1, 5-hydroxytryptamine receptor 1A (Rattus norvegicus); experiment: 5-HT (serotonin) turnover in rat hippocampus (p<0.05); type: functional, tissue-based
In short: (§5)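 Rats dosed sc (screening dose typically 32 µmol/kg, in 0.9% NaCl, 2 mL/kg); decapitated 5-10 min after the 30-min rating, […]. Hippocampus dissected and frozen. 5-HIAA/5-HT ratio measured by HPLC with electrochemical detection (+0.85 V) after perchloric acid homogenisation. Reported as percent of saline control, mean ± SEM, n = 4-6 per group; ANOVA with Tukey test.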

[18] = target: T1, 5-hydroxytryptamine receptor 1A (Rattus norvegicus); experiment: Effect of 5-HT accumulation in rat hippocampus at the dose of 32 umol/kg (p<0.01); type: functional, tissue-based
In short: (§6)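 Test compound given sc in 0.9% NaCl. NSD 1015 (287 µmol/kg sc) given 30 min later to inhibit aromatic L-amino acid decarboxylase; rats decapitated after a further 30 min. Hippocampus and striatum stored at -40 °C for up to 1 week. Perchloric acid homogenates with α-methyl-5-hydroxytryptophan internal standard; 5-HTP and DOPA measured by HPLC-EC. Percent of control, means ± SEM; ANOVA with Tukey test.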

[19] = target: T3, Dopamine receptor (Rattus norvegicus); experiment: Effect of accumulation of DOPA in rat striatum at the dose of 32 umol/kg; type: functional, tissue-based; in short: as §6
Rattus norvegicus [20] = experiment: Change in body temperature of rats upon administration after 30 minutes (p<0.01); type: functional; in short: as §2
Rattus norvegicus [21] = experiment: Induction of clear-cut 5-HT motor syndrome in reserpine (5 mg/Kg, sc) pretreated rats at the dose of 1 uM/Kg; type: functional
Rattus norvegicus [22] = experiment: Induction of clear-cut 5-HT motor syndrome in normal rats at the dose of 1 uM/Kg; type: functional
[23] = target: T1, 5-hydroxytryptamine receptor 1A (Rattus norvegicus); experiment: 5-HT (serotonin) turnover in rat hippocampus (p<0.01); type: functional, tissue-based; in short: as §5
Rattus norvegicus [24] = experiment: Effect of DOPA accumulation in rat striatum at the dose of 32 umol/kg (p<0.1); type: functional; in short: as §6
Rattus norvegicus [25] = experiment: Induction of clear-cut 5-HT motor syndrome in normal rats at the dose of 32 uM/Kg; type: functional
Rattus norvegicus [26] = experiment: Induction of clear-cut 5-HT motor syndrome in reserpine (5 mg/kg, sc) pretreated rats at the dose of 10 micro mol/kg; type: functional

| Structure (SMILES) | Ki [2] [nM] | Turnover [4] | Turnover [5] | No. of rats [6] | Temperature (Rattus norvegicus [8]) | Behavioral effect [15] | Behavioral effect [16] | other results |
| --- | --- | --- | --- | --- | --- | --- | --- | --- |
| CCCN(CCC)C1CCc2cccc(C#N)c2C1 (racemic) | 26 | – | – | – | – | – | – | Behavioral effect [1]: 3 |
| CCCN(CCC)[C@@H]1CCc2cccc(C(=O)OC)c2C1 | – | 63 | 90 | 0 | -2.3 | – | – | Behavioral effect (Rattus norvegicus [3]): 4; Behavioral effect (Rattus norvegicus [7]): 4 |
| CCCN(CCC)[C@H]1CCc2c(F)ccc(O)c2C1 | – | – | – | – | – | – | – | Temperature (Rattus norvegicus [9]): -0.02; Effect (Rattus norvegicus [10]): 0; Effect (Rattus norvegicus [11]): 0; Temperature (Rattus norvegicus [12]): -0.76 |
| CCCN(CCC)[C@H]1CCc2cccc(OS(=O)(=O)C(F)(F)F)c2C1 | – | 84 | 104 | 1 | 0.5 | – | – | Effect [13]: 4; Behavioral effect (Rattus norvegicus [14]): 0; Temperature (Rattus norvegicus [12]): -3.18 |
| CCCN(CCC)C1CCc2cccc(C(N)=O)c2C1 (racemic) | 6 | – | – | – | – | – | – | Behavioral effect [1]: 4 |
| CCCN(CCC)[C@H]1CCc2cccc(-c3ccccc3)c2C1 | – | 98 | 99 | 4 | 0.6 | 0 | 0 | Effect [13]: 4; Temperature (Rattus norvegicus [12]): -2.58 |
| CCCN(CCC)[C@H]1CCc2cccc(OC)c2C1 | – | – | 79 | 0 | -1.5 | – | 4 | Turnover [17]: 80 |
| CCCN(CCC)[C@H]1CCc2cccc(CO)c2C1 | 130 | – | 121 | 0 | -2.2 | 0 | 4 | Turnover [17]: 75; Accumulation [18]: 58; Accumulation [19]: 101 |
| CCCN(CCC)[C@@H]1CCc2cccc(-c3ccccc3)c2C1 | – | 98 | 85 | 3 | – | 0 | 0 | Effect [13]: 4; Temperature (Rattus norvegicus [20]): 0.3; Temperature (Rattus norvegicus [12]): -3.68 |
| CCCN(CCC)[C@@H]1CCc2cccc(C(C)=O)c2C1 | – | 68 | 106 | 0 | -2.8 | – | – | Behavioral effect (Rattus norvegicus [21]): 4; Behavioral effect (Rattus norvegicus [22]): 4 |
| CCCN(CCC)C1CCc2cccc(C(=O)c3ccccc3)c2C1 (racemic) | 2.8 | – | – | – | – | – | – | – |
| C#Cc1cccc2c1C[C@H](N(CCC)CCC)CC2 | 22 | – | 78 | 0 | – | 4 | 4 | Turnover [23]: 73; Accumulation [18]: 43; Accumulation [19]: 59; Accumulation (Rattus norvegicus [24]): 50; Temperature (Rattus norvegicus [20]): -1.6 |
| CCCN(CCC)C1CCc2cccc(-c3ccccc3)c2C1 (racemic) | 12 | – | – | – | – | 0 | – | – |
| CCCN(CCC)[C@@H]1CCc2cccc(C(=O)c3ccccc3)c2C1 | 4.6 | 74 | 122 | 0 | -3.3 | – | – | Accumulation [18]: 56; Behavioral effect (Rattus norvegicus [25]): 4; Accumulation [19]: 69; Behavioral effect [1]: 4 |
| C#Cc1cccc2c1CC(N(CCC)CCC)CC2 (racemic) | 4 | – | – | – | – | – | – | Behavioral effect (Rattus norvegicus [26]): 1 |
